Experimental data reported in ChEMBL document CHEMBL5247578, “Effective synthesis of benzimidazoles-imidazo[1,2-a]pyrazine conjugates: A comparative study of mono-and bis-benzimidazoles for antitumor activity” (Eur J Med Chem, 2019).

Columns and labels:
Type in all cases: functional
T47D = assay: Antiproliferative activity against human T47D cells assessed as cell growth inhibition at 10 uM incubated for 48 hrs by sulforhodamine B assay relative to control
Summary of the method: (§1)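 NCI-60 single-dose screen at 10^-5 M. Cells grown in RPMI 1640 with 5% FBS and 2 mM L-glutamine, plated at 5,000–40,000 cells/well, and preincubated 24 h. Drug (DMSO stock) added and incubated 48 h at 37 °C, 5% CO2. Adherent cells fixed with cold TCA, stained with 0.4% SRB in 1% acetic acid, dye solubilized in 10 mM trizma base, A515 read. Percent growth taken against time-zero and untreated control.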

BT-549 = assay: Antiproliferative activity against human BT-549 cells assessed as cell growth inhibition at 10 uM incubated for 48 hrs by sulforhodamine B assay relative to control
Summary of the method: (§2)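 Single-dose NCI-60 prescreen at 10^-5 M. Cells in RPMI 1640 with 5% FBS and 2 mM L-glutamine, seeded 5,000–40,000 cells/well with 24 h preincubation, then drug exposure for 48 h at 37 °C under 5% CO2. Growth read by SRB staining of TCA-fixed cells at 515 nm against time-zero and untreated controls. Negative growth values denote cell kill.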

MDA-MB-231 = assay: Antiproliferative activity against human MDA-MB-231 cells assessed as cell growth inhibition at 10 uM incubated for 48 hrs by sulforhodamine B assay relative to control; summary of the method: as §1
DU-145 = assay: Antiproliferative activity against human DU-145 cells assessed as cell growth inhibition at 10 uM incubated for 48 hrs by sulforhodamine B assay relative to control
Summary of the method: (§3)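 NCI-60 one-dose prescreen at 10^-5 M. Cells grown in RPMI 1640 with 5% FBS and 2 mM glutamine, preincubated 24 h, then exposed 48 h at 37 °C. Adherent lines TCA-fixed, SRB-stained, A515 read. Growth percent relative to time-zero and control; negative values mean cell kill.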

TK-10 = assay: Antiproliferative activity against human TK-10 cells assessed as cell growth inhibition at 10 uM incubated for 48 hrs by sulforhodamine B assay relative to control; summary of the method: as §1
CAKI-1 [1] = assay: Antiproliferative activity against human CAKI-1 cells assessed as cell growth inhibition at 10 uM incubated for 48 hrs by sulforhodamine B assay relative to control; summary of the method: as §2
SK-OV-3 = assay: Antiproliferative activity against human SK-OV-3 cells assessed as cell growth inhibition at 10 uM incubated for 48 hrs by sulforhodamine B assay relative to control; summary of the method: as §1
OVCAR-8 = assay: Antiproliferative activity against human OVCAR-8 cells assessed as cell growth inhibition at 10 uM incubated for 48 hrs by sulforhodamine B assay relative to control; summary of the method: as §1
OVCAR-5 = assay: Antiproliferative activity against human OVCAR-5 cells assessed as cell growth inhibition at 10 uM incubated for 48 hrs by sulforhodamine B assay relative to control; summary of the method: as §1
OVCAR-4 = assay: Antiproliferative activity against human OVCAR-4 cells assessed as cell growth inhibition at 10 uM incubated for 48 hrs by sulforhodamine B assay relative to control; summary of the method: as §1
IGROV-1 = assay: Antiproliferative activity against human IGROV-1 cells assessed as cell growth inhibition at 10 uM incubated for 48 hrs by sulforhodamine B assay relative to control; summary of the method: as §1
SK-MEL-28 = assay: Antiproliferative activity against human SK-MEL-28 cells assessed as cell growth inhibition at 10 uM incubated for 48 hrs by sulforhodamine B assay relative to control; summary of the method: as §1
SNB-75 = assay: Antiproliferative activity against human SNB-75 cells assessed as cell growth inhibition at 10 uM incubated for 48 hrs by sulforhodamine B assay relative to control; summary of the method: as §1
SNB-19 = assay: Antiproliferative activity against human SNB-19 cells assessed as cell growth inhibition at 10 uM incubated for 48 hrs by sulforhodamine B assay relative to control; summary of the method: as §1
SF-539 = assay: Antiproliferative activity against human SF-539 cells assessed as cell growth inhibition at 10 uM incubated for 48 hrs by sulforhodamine B assay relative to control; summary of the method: as §1
HCT-15 = assay: Antiproliferative activity against human HCT-15 cells assessed as cell growth inhibition at 10 uM incubated for 48 hrs by sulforhodamine B assay relative to control; summary of the method: as §3
HCT-116 = assay: Antiproliferative activity against human HCT-116 cells assessed as cell growth inhibition at 10 uM incubated for 48 hrs by sulforhodamine B assay relative to control; summary of the method: as §3
HCC 2998 = assay: Antiproliferative activity against human HCC 2998 cells assessed as cell growth inhibition at 10 uM incubated for 48 hrs by sulforhodamine B assay relative to control; summary of the method: as §3
COLO 205 = assay: Antiproliferative activity against human COLO 205 cells assessed as cell growth inhibition at 10 uM incubated for 48 hrs by sulforhodamine B assay relative to control; summary of the method: as §2
NCI-H322M = assay: Antiproliferative activity against human NCI-H322M cells assessed as cell growth inhibition at 10 uM incubated for 48 hrs by sulforhodamine B assay relative to control; summary of the method: as §1
HOP-62 = assay: Antiproliferative activity against human HOP-62 cells assessed as cell growth inhibition at 10 uM incubated for 48 hrs by sulforhodamine B assay relative to control; summary of the method: as §3
EKVX = assay: Antiproliferative activity against human EKVX cells assessed as cell growth inhibition at 10 uM incubated for 48 hrs by sulforhodamine B assay relative to control; summary of the method: as §3
A549 = assay: Antiproliferative activity against human A549 cells assessed as cell growth inhibition at 10 uM incubated for 48 hrs by sulforhodamine B assay relative to control; summary of the method: as §2
RPMI-8226 = assay: Antiproliferative activity against human RPMI-8226 cells assessed as cell growth inhibition at 10 uM incubated for 48 hrs by sulforhodamine B assay relative to control; summary of the method: as §1
MOLT-4 = assay: Antiproliferative activity against human MOLT-4 cells assessed as cell growth inhibition at 10 uM incubated for 48 hrs by sulforhodamine B assay relative to control; summary of the method: as §1
HL-60 = assay: Antiproliferative activity against human HL-60 cells assessed as cell growth inhibition at 10 uM incubated for 48 hrs by sulforhodamine B assay relative to control; summary of the method: as §3
Malme-3M [2] = assay: Antiproliferative activity against human Malme-3M cells assessed as cell growth at 0.00000001 M incubated for 48 hrs by SRB assay relative to control; conditions: dose 10 nM, read-out: Activity
CAKI-1 [3] = assay: Growth inhibition against human CAKI-1 cells incubated for 48 hrs by sulforhodamine B assay
A498 = assay: Antiproliferative activity against human A498 cells assessed as cell growth inhibition at 10 uM incubated for 48 hrs by sulforhodamine B assay relative to control; summary of the method: as §2
UACC-257 = assay: Antiproliferative activity against human UACC-257 cells assessed as cell growth inhibition at 10 uM incubated for 48 hrs by sulforhodamine B assay relative to control; summary of the method: as §1
K562 = assay: Antiproliferative activity against human K562 cells assessed as cell growth inhibition at 10 uM incubated for 48 hrs by sulforhodamine B assay relative to control; summary of the method: as §1
UACC-62 = assay: Antiproliferative activity against human UACC-62 cells assessed as cell growth at 0.00001 M incubated for 48 hrs by SRB assay relative to control; conditions: read-out: Activity
Malme-3M [4] = assay: Antiproliferative activity against human Malme-3M cells assessed as cell growth inhibition at 10 uM incubated for 48 hrs by sulforhodamine B assay relative to control; summary of the method: as §1

| SMILES | inhibition at 10 µM (T47D) [%] | inhibition at 10 µM (BT-549) [%] | inhibition at 10 µM (MDA-MB-231) [%] | inhibition at 10 µM (DU-145) [%] | inhibition at 10 µM (OVCAR-8) [%] | inhibition at 10 µM (OVCAR-5) [%] | inhibition at 10 µM (OVCAR-4) [%] | inhibition at 10 µM (IGROV-1) [%] | inhibition at 10 µM (SNB-75) [%] | inhibition at 10 µM (SNB-19) [%] | inhibition at 10 µM (SF-539) [%] | inhibition at 10 µM (HCT-15) [%] | inhibition at 10 µM (HCT-116) [%] | inhibition at 10 µM (COLO 205) [%] | inhibition at 10 µM (EKVX) [%] | inhibition at 10 µM (A549) [%] | inhibition at 10 µM (RPMI-8226) [%] | inhibition at 10 µM (MOLT-4) [%] | inhibition at 10 µM (HL-60) [%] | inhibition at 10 µM (A498) [%] | other results |
| --- | --- | --- | --- | --- | --- | --- | --- | --- | --- | --- | --- | --- | --- | --- | --- | --- | --- | --- | --- | --- | --- |
| CCc1ccc(-c2cn3ccnc3c(-c3ccc4ncn(Cc5ccccc5)c4c3)n2)cc1 | 94.8 | 15.9 | 43.2 | 19.1 | 30.8 | 14.9 | 35.1 | 25 | 29.3 | 20.9 | 21.2 | 74.7 | 61.2 | 34.2 | 39.7 | 45.4 | 55.4 | 54.2 | 39.6 | – | inhibition at 10 µM (TK-10): 15.5%; inhibition at 10 µM (CAKI-1 [1]): 47.9%; inhibition at 10 µM (SK-OV-3): 0.55%; inhibition at 10 µM (SK-MEL-28): 19.1%; inhibition at 10 µM (HCC 2998): 25.2%; inhibition at 10 µM (NCI-H322M): 0.89%; inhibition at 10 µM (HOP-62): 17.9% |
| COc1ccc(-c2cn3ccnc3c(-c3ccc4ncn(C5CCCCC5)c4c3)n2)cc1 | -8.6 | 68.9 | 71.1 | 81.8 | 71.2 | 58.8 | 46.4 | 53.4 | -26.3 | 68.4 | -43.4 | 78.8 | 91.3 | -8.01 | 56.6 | 68.6 | 95.6 | 82.8 | 98.6 | -12.3 | growth at 0.01 µM (Malme-3M [2]): 100%; GI50 (CAKI-1 [3]): 757 nM; inhibition at 10 µM (TK-10): 18.5%; inhibition at 10 µM (SK-OV-3): 74.3%; inhibition at 10 µM (UACC-257): 26.3%; inhibition at 10 µM (SK-MEL-28): 47.7%; inhibition at 10 µM (HCC 2998): 62.6%; inhibition at 10 µM (NCI-H322M): 31.5%; inhibition at 10 µM (K562): 92%; growth at 10 µM (UACC-62): 7% |
| c1ccc(-c2cn3ccnc3c(-c3ccc4ncn(C5CCCCC5)c4c3)n2)cc1 | -11.1 | 57.1 | 41.5 | 29.3 | 63.9 | 7.87 | 34.5 | 11.9 | 44.4 | 22.9 | 27.8 | 51.6 | 59.5 | 20.7 | 24.2 | 33.3 | 85.7 | 67.7 | 67.1 | 26.1 | inhibition at 10 µM (TK-10): 2.26%; inhibition at 10 µM (SK-OV-3): 7.52%; inhibition at 10 µM (UACC-257): 5.22%; inhibition at 10 µM (SK-MEL-28): 18%; inhibition at 10 µM (NCI-H322M): 5.25%; inhibition at 10 µM (K562): 70.6% |
| c1cn2cc(-c3ccc4c(c3)ncn4C3CCCCC3)nc(-c3ccc4ncn(C5CCCCC5)c4c3)c2n1 | 44.7 | 27.7 | 28.9 | 8.72 | 42.6 | 1.44 | – | 8.51 | 24.8 | 10.6 | 35.7 | 35.6 | 29.1 | 6.71 | 60.2 | 25.3 | 70.8 | 56.9 | 30 | 16.3 | inhibition at 10 µM (CAKI-1 [1]): 15.9%; inhibition at 10 µM (UACC-257): 14.9%; inhibition at 10 µM (Malme-3M [4]): 5.14%; inhibition at 10 µM (HCC 2998): 15.5%; inhibition at 10 µM (HOP-62): 16.8%; inhibition at 10 µM (K562): 38.5% |
| c1ccc2c(-c3cn4ccnc4c(-c4ccc5ncn(C6CCCCC6)c5c4)n3)cccc2c1 | 41.3 | – | 20.8 | 5.1 | – | – | 19.7 | – | 16.5 | 9.08 | – | 4.46 | 17.9 | – | 13.2 | – | 22.9 | 44.7 | 38.9 | 14 | inhibition at 10 µM (CAKI-1 [1]): 25.1%; inhibition at 10 µM (HCC 2998): 2.23%; inhibition at 10 µM (NCI-H322M): 4.74%; inhibition at 10 µM (HOP-62): 19.6%; inhibition at 10 µM (K562): 30.9% |
| Cc1cccc(-c2cn3ccnc3c(-c3ccc4ncn(Cc5ccccc5)c4c3)n2)c1 | 86 | – | 28.4 | 14.2 | 11.5 | 6.64 | 19.3 | 9.51 | 21.7 | 2.58 | 7.28 | 35.2 | 36.7 | 11.3 | 22.3 | 14.9 | 37.5 | 36.9 | 18.2 | 22.1 | inhibition at 10 µM (CAKI-1 [1]): 24.8%; inhibition at 10 µM (HOP-62): 9.68% |
| c1cn2cc(-c3ccc4ncn(C5CCCCC5)c4c3)nc(-c3ccc4ncn(C5CCCCC5)c4c3)c2n1 | 54.9 | 38.3 | 49.2 | 46.3 | 59.5 | 7.18 | 22.8 | 60.8 | 25.4 | 41.2 | 16.7 | 57.1 | 80.2 | 22.4 | 30.8 | 57.6 | 89.1 | 79.1 | 51 | 26.2 | inhibition at 10 µM (TK-10): 14.4%; inhibition at 10 µM (CAKI-1 [1]): 54.6%; inhibition at 10 µM (SK-OV-3): 14.8%; inhibition at 10 µM (UACC-257): 35.5%; inhibition at 10 µM (SK-MEL-28): 24.4%; inhibition at 10 µM (Malme-3M [4]): 7.04%; inhibition at 10 µM (HCC 2998): 17.7%; inhibition at 10 µM (NCI-H322M): 39.1%; inhibition at 10 µM (HOP-62): 42.6%; inhibition at 10 µM (K562): 69.8% |
